Experimental data as given in ChEMBL document CHEMBL4270548, “Discovery of a potent glucokinase activator with a favorable liver and pancreas distribution pattern for the treatment of type 2 diabetes mellitus” (Eur J Med Chem, 2018).
Converted amounts (≈) assume the structure as drawn. The source made the active and inactive calls. The calls are words filed in the database; no cut-off is given here.

What was measured:
[1] = target: T1, Hexokinase-4 (Homo sapiens) (UniProt P35557); experiment: Activation of human glucokinase assessed as conversion of D-glucose to D-glucose-6-phosphate at 10 uM preincubated for 10 mins followed by 5 mM glucose addition measured for 5 mins at 30 secs time interval by G6PDH/NADP coupled assay relative to control
T1 sequence (whole entry): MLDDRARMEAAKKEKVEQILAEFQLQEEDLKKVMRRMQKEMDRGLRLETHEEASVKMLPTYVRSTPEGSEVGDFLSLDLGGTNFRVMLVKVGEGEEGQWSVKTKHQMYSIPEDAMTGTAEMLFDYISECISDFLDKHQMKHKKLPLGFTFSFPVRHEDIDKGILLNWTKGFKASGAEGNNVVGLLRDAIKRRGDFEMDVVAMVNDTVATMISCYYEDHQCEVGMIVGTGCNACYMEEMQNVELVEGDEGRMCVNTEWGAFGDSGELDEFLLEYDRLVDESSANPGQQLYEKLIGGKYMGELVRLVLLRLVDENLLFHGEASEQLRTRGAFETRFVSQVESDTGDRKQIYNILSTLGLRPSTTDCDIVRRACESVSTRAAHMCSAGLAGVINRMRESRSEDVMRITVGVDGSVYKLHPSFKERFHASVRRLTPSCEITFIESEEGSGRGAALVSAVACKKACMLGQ
Procedure, shortened: (§1)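 Human GK in 25 mM HEPES pH 7.1, 25 mM KCl, 2 mM MgCl2, 1 mM NADP, 1 mM DTT, 2 U/mL G6PDH and 5 mM D-glucose. Compound at 10 µM preincubated 10 min at room temperature. Started with 20 mM ATP (added stock). A340 read every 30 s for 5 min, slope from the first 3 min. Fold over DMSO, or relative scale (DMSO 0, 10 µM reference activator 1). Mean ± SEM, n = 3.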

[2] = target: T1, Hexokinase-4 (Homo sapiens); experiment: Activation of human glucokinase assessed as conversion of D-glucose to D-glucose-6-phosphate at 10 uM preincubated for 10 mins […] measured for 5 mins at 30 secs time interval by G6PDH/NADP coupled assay relative to RO0281675; procedure, shortened: as §1
hERG (KCNH2) = hERG (KCNH2) (Homo sapiens, UniProt Q12809); experiment: Inhibition of [3H]-dofetilide binding to human ERG expressed in HEK293 cell membranes at 30 uM after 1 hr by scintillation proximity assay relative to control; details: HEK293 cell membranes that express hERG, probe [3H]-dofetilide
hERG (KCNH2), sequence (Q12809 whole entry): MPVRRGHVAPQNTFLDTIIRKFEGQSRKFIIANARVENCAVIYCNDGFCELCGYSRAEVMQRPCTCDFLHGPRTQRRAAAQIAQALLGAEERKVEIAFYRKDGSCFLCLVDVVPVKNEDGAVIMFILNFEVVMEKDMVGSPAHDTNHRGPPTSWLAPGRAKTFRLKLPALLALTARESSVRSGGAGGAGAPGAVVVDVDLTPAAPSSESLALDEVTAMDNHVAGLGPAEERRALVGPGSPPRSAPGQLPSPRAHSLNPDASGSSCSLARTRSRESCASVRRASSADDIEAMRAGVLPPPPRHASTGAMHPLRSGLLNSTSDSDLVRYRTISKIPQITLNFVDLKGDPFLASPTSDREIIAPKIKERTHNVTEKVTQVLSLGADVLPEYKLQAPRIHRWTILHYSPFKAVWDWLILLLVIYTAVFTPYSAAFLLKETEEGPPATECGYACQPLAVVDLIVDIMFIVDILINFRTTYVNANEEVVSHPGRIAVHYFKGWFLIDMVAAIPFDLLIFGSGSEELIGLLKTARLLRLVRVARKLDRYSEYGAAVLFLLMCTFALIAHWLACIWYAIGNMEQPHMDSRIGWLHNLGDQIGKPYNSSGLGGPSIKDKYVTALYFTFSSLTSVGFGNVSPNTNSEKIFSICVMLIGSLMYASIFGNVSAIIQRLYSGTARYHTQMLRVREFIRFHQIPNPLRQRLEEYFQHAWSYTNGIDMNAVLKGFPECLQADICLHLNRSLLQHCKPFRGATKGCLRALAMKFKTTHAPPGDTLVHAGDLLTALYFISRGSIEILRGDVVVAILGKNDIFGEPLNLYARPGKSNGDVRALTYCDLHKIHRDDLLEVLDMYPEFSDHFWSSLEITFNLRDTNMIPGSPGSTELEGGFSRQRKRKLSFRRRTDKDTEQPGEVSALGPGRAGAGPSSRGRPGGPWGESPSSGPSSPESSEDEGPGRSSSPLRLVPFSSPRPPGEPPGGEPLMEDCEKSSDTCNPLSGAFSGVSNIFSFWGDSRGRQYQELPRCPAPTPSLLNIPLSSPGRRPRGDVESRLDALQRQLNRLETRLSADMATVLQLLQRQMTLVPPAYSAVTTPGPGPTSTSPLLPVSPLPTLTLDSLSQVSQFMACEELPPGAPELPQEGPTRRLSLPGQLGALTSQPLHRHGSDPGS
Procedure, shortened: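 hERG-HEK293 membranes with 10 nM final [3H]-dofetilide and poly-L-lysine SPA beads in 50 mM Tris-Cl, 1.0 mM MgCl2, 10 mM KCl, pH 7.4. Shaken 1 h, beads settled 3 h, then scintillation counting. Normalized to DMSO (0%) and E-4031 (100% inhibition). Single-point at 30 µM, mean ± SEM, n = 3.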

[3] = Aqueous solubility of the compound in phosphate buffered saline at pH 7.4 at 8 to 2000 uM by nephelometric method; assay type: physicochemical
Procedure, shortened: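 Compound serial dilutions (8 µM–2 mM, before addition to buffer) transferred into PBS pH 7.4 (5 µL into 95 µL). Solubility read by nephelometry. Only wells with blank below mean blank + 2SD were used.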

[4] = Cmax in mouse at 30 mg/kg, po administered as single dose by LC/MS/MS analysis; details: in vivo
Mus musculus [5] = experiment: Antidiabetic activity in po dosed ob/ob mouse assessed as reduction in blood glucose level administered for 15 to 30 mins prior to glucose challenge measured up to 120 mins post dose by OGTT; assay type: functional, organism-based
Procedure, shortened: (§2)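 Fasted male C57BL/6J or ob/ob mice (8 weeks, n = 8/group) dosed orally in 0.5% methylcellulose 15 or 30 min before a 2 g/kg oral glucose load. Tail vein glucose measured by glucometer at −15 or −30, 0, 20, 40, 60, 90 and 120 min. Incremental glucose AUC0-120 min compared with vehicle. Mean ± SEM, Dunnett's test.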

Mus musculus [6] = experiment: Antidiabetic activity in ob/ob mouse assessed as reduction in plasma glucose level at 10 to 30 mg/kg, po bid administered for 14 days measured at post last dose by glucometric method; assay type: functional, organism-based
Procedure, shortened: (§3)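 Male ob/ob mice (9 weeks) dosed orally twice daily for 4 weeks, vehicle 0.5% MC. Plasma glucose measured by portable glucometer at 2 and 4 weeks. Liver TG assessed at the end of treatment. Mean ± SEM (n = 10), Dunnett's test versus vehicle.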

Mus musculus [7] = experiment: Antidiabetic activity in ob/ob mouse assessed as reduction in plasma glucose level at 10 to 30 mg/kg, po bid administered for 28 days measured at post last dose by glucometric method; assay type: functional, organism-based; procedure, shortened: as §3
Mus musculus [8] = experiment: Antidiabetic activity in po dosed C57BL/6J mouse assessed as reduction in blood glucose level administered for 15 to 30 mins prior to glucose challenge measured up to 120 mins post dose by OGTT; assay type: functional, organism-based; procedure, shortened: as §2
Mus musculus [9] = experiment: Antidiabetic activity in C57BL/6J mouse assessed as increase in insulin secretion at 100 mg/kg, po measured up to 60 mins by ELISA; assay type: functional, organism-based
Procedure, shortened: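 Male C57BL/6J mice (8 weeks) fasted 2 h, then dosed orally at time 0 (n = 8/group). Tail vein insulin measured at 0, 30 and 60 min by ultra-sensitive mouse insulin ELISA. Mean ± SEM, Dunnett's test.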

Mus musculus [10] = experiment: Antidiabetic activity in C57BL/6J mouse assessed as reduction in blood glucose AUC (0 to 120 mins) at 30 mg/kg, po dosed 30 minutes prior to glucose challenge by OGTT relative to control; assay type: functional; design: scale not given: the % may be the effect or the level left; procedure, shortened: as §2
Mus musculus [11] = experiment: Antidiabetic activity in po dosed C57BL/6J mouse assessed as reduction in blood glucose level administered 15 mins prior to glucose challenge measured up to 120 mins post dose by OGTT; assay type: functional, organism-based; procedure, shortened: as §2

SMILES	fold change (FC) [1]	fold change (FC) [2]	solubility kinetic [3]	inhibition at 1 h, 30 µM (hERG (KCNH2))	other results
CC(=O)NCC(=O)N1CCCC1c1cc(C(=O)Nc2ncc(Cl)s2)c(C)s1 (stereo unspecified)	5.32	0.395	–	3%	–
Cc1sc(C2CCCN2C(=O)CN(C)CC(=O)O)cc1C(=O)Nc1ncc(F)s1 (stereo unspecified)	6.92	0.71	–	-6%	–
Cc1sc(-c2ccccc2C(N)=O)cc1C(=O)Nc1nc2c(s1)CCC2	6.23	0.699	1.95 µM (≈ 0.748 µg/mL)	–	Cmax [4]: < 1 µM
CCN(CC(=O)O)CC(=O)N1CCC[C@H]1c1cc(C(=O)Nc2ncc(F)s2)c(C)s1 [listing 1 of 2 here]	8.6	0.87	–	–	Activity (Mus musculus [5]): Dose-dependent effect; Activity (Mus musculus [6]): Active; Activity (Mus musculus [7]): Active; Activity (Mus musculus [8]): Dose-dependent effect; Activity (Mus musculus [9]): Active
Cc1sc(C2CCCN2C(=O)CCN)cc1C(=O)Nc1nc2c(s1)CCC2 (stereo unspecified)	3.46	0.274	0.98 µM (≈ 0.396 µg/mL)	–	–
CC(=O)N1CCCCC1c1cc(C(=O)Nc2nc3c(s2)CCC3)c(C)s1 (stereo unspecified)	1.13	0.017	0.98 µM (≈ 0.382 µg/mL)	–	–
Cc1sc(C2CCCN2C(=O)CN)cc1C(=O)Nc1nccs1 (stereo unspecified)	3.67	0.293	7.81 µM (≈ 2.74 µg/mL)	–	–
Cc1sc(C2CCCN2C(=O)CN(C)CC(=O)O)cc1C(=O)Nc1ncc(Cl)s1.Cl (stereo unspecified)	8.35	0.718	–	11%	Activity (Mus musculus [10]): 82%
Cc1sc(-c2ccccc2C(=O)NCCc2nnn[nH]2)cc1C(=O)Nc1nc2c(s1)CCC2	0.84	-0.019	31.3 µM (≈ 15 µg/mL)	–	–
CCN(CC(=O)O)CC(=O)N1CCC[C@H]1c1cc(C(=O)Nc2ncc(F)s2)c(C)s1 [listing 2 of 2 here]	–	–	–	-1%	–
Cc1sc(N2CCCCC2=O)cc1C(=O)Nc1nc2c(s1)CCC2	2.96	0.235	0.98 µM (≈ 0.354 µg/mL)	–	–
Cc1sc(C2CCCN2C(=O)CNCC(=O)O)cc1C(=O)Nc1ncc(Cl)s1 (stereo unspecified)	4.75	0.438	–	28%	–
Cc1sc(C2CCCN2C(=O)CNS(C)(=O)=O)cc1C(=O)Nc1ncc(Cl)s1 (stereo unspecified)	6.21	0.46	–	16%	–
Cc1sc(C2CCCN2C(=O)CCN)cc1C(=O)Nc1nccs1 (stereo unspecified)	2.86	0.175	15.6 µM (≈ 5.69 µg/mL)	–	–
Cc1sc(C2CCCN2C(=O)CN(C)C)cc1C(=O)Nc1ncc(Cl)s1 (stereo unspecified)	6.81	0.598	3.91 µM (≈ 1.61 µg/mL)	–	–
Cc1sc(-c2ccccc2C(=O)NCCC(N)=O)cc1C(=O)Nc1nc2c(s1)CCC2	2.56	0.187	3.91 µM (≈ 1.78 µg/mL)	–	–
Cc1sc(-c2ccccc2C(=O)NCCN(C)C)cc1C(=O)Nc1nc2c(s1)CCC2	4.31	0.428	1.95 µM (≈ 0.887 µg/mL)	–	–

The next lines start with results.

fold change (FC) [1]	fold change (FC) [2]	solubility kinetic [3]	SMILES	inhibition at 1 h, 30 µM (hERG (KCNH2))	other results
4.99	0.381	1.95 µM	Cc1sc([C@H]2CCCN2C(=O)CN(C)C)cc1C(=O)Nc1ncc(Cl)s1.Cl	–	–
3.24	0.168	–	Cc1sc(C2CCCN2C(=O)CN(C)S(C)(=O)=O)cc1C(=O)Nc1ncc(Cl)s1 (stereo unspecified)	–	–
6.86	0.61	–	Cc1sc(C2CCCN2C(=O)CN(C)CCCC(=O)O)cc1C(=O)Nc1ncc(F)s1 (stereo unspecified)	78%	–
2.53	0.187	7.81 µM (≈ 2.93 µg/mL)	CC(=O)N1CCCC1c1cc(C(=O)Nc2nc3c(s2)CCC3)c(C)s1 (stereo unspecified)	–	–
8.8	0.832	–	Cc1sc([C@@H]2CCCN2C(=O)[C@H](C)N(C)CC(=O)O)cc1C(=O)Nc1ncc(F)s1	4%	–
4.89	0.466	–	Cc1sc(C2CCCN2C(=O)CN(C)CCC(=O)O)cc1C(=O)Nc1ncc(F)s1.Cl (stereo unspecified)	17%	Activity (Mus musculus [10]): 47%
6.95	0.619	–	Cc1sc(C2CCCN2C(=O)CN(C)CCCCC(=O)O)cc1C(=O)Nc1ncc(F)s1 (stereo unspecified)	77%	–
7.26	0.686	–	Cc1sc([C@@H]2CCCN2C(=O)CN(C)CCC(=O)O)cc1C(=O)Nc1ncc(F)s1	49%	–
3.89	0.373	0.98 µM (≈ 0.419 µg/mL)	Cc1sc(-c2ccccc2C(=O)NCCO)cc1C(=O)Nc1nc2c(s1)CCC2	–	–
4.7	0.38	7.81 µM (≈ 2.96 µg/mL)	Cc1sc(C2CCCN2C(=O)CN(C)C)cc1C(=O)Nc1nccs1 (stereo unspecified)	–	–
2.41	0.168	3.91 µM (≈ 1.36 µg/mL)	Cc1sc(N2CCCC2=O)cc1C(=O)Nc1nc2c(s1)CCC2	–	–
10.4	0.65	7.81 µM	Cc1sc([C@@H]2CCCN2C(=O)CN(C)C)cc1C(=O)Nc1ncc(Cl)s1.Cl	101%	Activity (Mus musculus [11]): Active; Cmax [4]: > 9 µM
2.57	0.118	–	CC(=O)N(C)CC(=O)N1CCCC1c1cc(C(=O)Nc2ncc(Cl)s2)c(C)s1 (stereo unspecified)	–	–
